Measurements reported in ChEMBL document CHEMBL2331122, “Cytotoxic polyketide derivatives from the South China Sea sponge Plakortis simplex” (J Nat Prod, 2013).
Structures can show the parent of a compound that is named as a salt.

Columns and labels:
Bel-7402 = experiment: Cytotoxicity against human Bel7402 cells after 72 hrs by MTT assay; type: functional, cell-based; settings: Bel-7402, 72 h
Method in brief: (§1)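 Human tumour cells plated 24 h ahead, then exposed continuously to a range of compound concentrations for 72 h. Viability read by MTT. Adriamycin served as positive control. IC50 is the concentration giving 50% inhibition of control growth. Three independent experiments, each in triplicate.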

A549 = experiment: Cytotoxicity against human A549 cells after 72 hrs by MTT assay; type: functional, cell-based; settings: A549, 72 h
Method in brief: (§2)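 Human tumour cells plated 24 h ahead, then exposed continuously to a range of compound concentrations for 72 h. Viability read by MTT. Adriamycin served as positive control. Three independent experiments, each in triplicate.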

K562 = experiment: Cytotoxicity against human K562 cells after 72 hrs by MTT assay; type: functional, cell-based; settings: K562, 72 h; method in brief: as §2
HeLa = experiment: Cytotoxicity against human HeLa cells after 72 hrs by MTT assay; type: functional, cell-based; method in brief: as §1
[1] = target: Hepatocyte growth factor receptor (Homo sapiens) (UniProt P08581); experiment: Inhibition of c-Met (unknown origin) at 10 uM after 60 mins by ELISA relative to control
Method in brief: (§3)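 ELISA tyrosine kinase assay. Compounds added in DMSO (1% v/v), which was also the negative control; SU11274 (1 μM) was the positive control. Reaction run 60 min at 37 °C. pTyr detected by PY99 plus HRP anti-mouse IgG (30 min, 37 °C), developed with OPD/H2O2, read at 490 nm. Percent inhibition calculated.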

[2] = target: Hepatocyte growth factor receptor (Homo sapiens) (UniProt P08581); experiment: Inhibition of c-Met (unknown origin) at 1 uM after 60 mins by ELISA relative to control; method in brief: as §3

Sequence of Hepatocyte growth factor receptor (Homo sapiens) (P08581 whole entry): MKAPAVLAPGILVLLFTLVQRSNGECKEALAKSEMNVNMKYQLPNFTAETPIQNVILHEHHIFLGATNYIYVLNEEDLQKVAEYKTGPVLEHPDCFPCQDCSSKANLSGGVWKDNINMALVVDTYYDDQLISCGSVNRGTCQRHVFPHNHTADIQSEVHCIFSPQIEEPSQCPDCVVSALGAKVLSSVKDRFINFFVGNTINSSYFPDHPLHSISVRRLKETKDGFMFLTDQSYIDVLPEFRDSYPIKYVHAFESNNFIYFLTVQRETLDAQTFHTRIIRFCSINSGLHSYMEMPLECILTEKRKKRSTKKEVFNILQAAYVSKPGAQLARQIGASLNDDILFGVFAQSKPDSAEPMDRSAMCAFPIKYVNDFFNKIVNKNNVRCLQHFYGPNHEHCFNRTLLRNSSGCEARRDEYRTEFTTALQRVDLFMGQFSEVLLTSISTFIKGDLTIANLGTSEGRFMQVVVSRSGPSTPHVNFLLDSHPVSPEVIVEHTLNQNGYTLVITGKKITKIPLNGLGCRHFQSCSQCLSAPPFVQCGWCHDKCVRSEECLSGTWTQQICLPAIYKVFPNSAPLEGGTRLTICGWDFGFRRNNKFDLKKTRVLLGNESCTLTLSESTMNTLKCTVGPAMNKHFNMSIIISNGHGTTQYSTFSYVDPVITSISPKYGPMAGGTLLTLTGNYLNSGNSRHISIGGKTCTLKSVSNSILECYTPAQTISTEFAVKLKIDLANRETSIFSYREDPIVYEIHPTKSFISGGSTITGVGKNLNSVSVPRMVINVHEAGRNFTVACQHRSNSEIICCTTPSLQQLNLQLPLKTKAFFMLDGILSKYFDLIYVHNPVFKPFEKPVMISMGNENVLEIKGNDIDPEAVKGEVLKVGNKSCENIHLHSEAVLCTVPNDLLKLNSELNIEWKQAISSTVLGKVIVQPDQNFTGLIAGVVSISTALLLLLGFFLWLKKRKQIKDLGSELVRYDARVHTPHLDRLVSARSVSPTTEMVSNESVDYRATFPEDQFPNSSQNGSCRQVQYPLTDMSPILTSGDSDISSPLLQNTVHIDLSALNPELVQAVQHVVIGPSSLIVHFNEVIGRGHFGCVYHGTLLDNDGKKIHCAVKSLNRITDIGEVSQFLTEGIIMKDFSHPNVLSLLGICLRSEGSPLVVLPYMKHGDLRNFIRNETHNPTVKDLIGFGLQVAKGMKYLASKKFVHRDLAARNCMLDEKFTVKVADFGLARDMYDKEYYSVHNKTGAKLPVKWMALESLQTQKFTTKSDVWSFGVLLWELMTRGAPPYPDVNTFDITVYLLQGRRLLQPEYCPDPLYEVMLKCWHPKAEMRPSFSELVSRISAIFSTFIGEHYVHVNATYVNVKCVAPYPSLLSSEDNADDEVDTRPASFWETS

Row | inhibition [1] | inhibition [2] | SMILES | IC50 (Bel-7402) | IC50 (A549) | IC50 (K562) | IC50 (HeLa)
1 | – | – | CCCC[C@H](CC)C[C@]1(CC)C=C(CC)/C(=C/C(=O)OC)O1 | > 100 µM | > 100 µM | 5.3 µM | 4.2 µM
2 | – | – | CC/C=C/[C@H](CC)C[C@]1(CC)C=C(CC)/C(=C/C(=O)OC)O1 | > 100 µM | > 100 µM | 0.8 µM | 2.6 µM
3 | – | – | COc1cccc2c1C(=O)c1c(O)c3c(c(O)c1C2=O)C[C@@](O)(C(=O)CO)C[C@@H]3O[C@H]1C[C@H](N)[C@H](O)[C@H](C)O1 [DOXORUBICIN HYDROCHLORIDE] | – | – | – | 0.6 µM
4 | – | – | CCCCC(C)Cc1cc(CC)c(CC(=O)O)o1 (configuration not stated) [PLAKORSIN D] | > 100 µM | > 100 µM | > 100 µM | > 100 µM
5 | – | – | CCCCC(C)C[C@]1(CC)O[C@H]1[C@]1(CC)C=CC(=O)O1 (some centres not stated) [PLAKORTOXIDE A] | > 100 µM | > 100 µM | > 50 µM | 31.5 µM
6 | – | – | CCCCC(CC)C[C@]1(CC)O[C@H]1[C@]1(CC)C=CC(=O)O1 (some centres not stated) [PLAKORTOXIDE B] | > 100 µM | > 100 µM | > 100 µM | > 50 µM
7 | – | – | CCCCC(C)C/C(=C\[C@@]1(CC)OC(=O)C[C@@H]1O)CC (some centres not stated) [SIMPLEXOLIDE B] | > 100 µM | > 100 µM | 2.2 µM | 4.7 µM
8 | – | – | CCCCC(C)C/C(=C/[C@@]1(CC)OC(=O)C[C@@H]1O)CC (some centres not stated) [SIMPLEXOLIDE E] | > 100 µM | > 100 µM | 49.2 µM | 31.2 µM
9 | 57.4% | 34.3% | CC/C=C/[C@H]1C[C@](O)(CC)[C@@H]([C@]2(CC)OC(=O)C[C@@H]2O)[C@@H]1C [SIMPLEXTONE C] | > 100 µM | 40.4 µM | 19.4 µM | 29 µM
10 | – | – | CCC[C@@H]1[C@@H](C)C[C@](O)(CC)[C@H]1[C@]1(CC)OC(=O)C[C@@H]1O [SIMPLEXTONE D] | > 100 µM | > 100 µM | > 100 µM | > 50 µM
11 | – | – | CCCCC(C)CC(O)(/C=C(/CC)[C@@H](O)CC(=O)OC)CC (some centres not stated) [WOODYLIDE A] | > 100 µM | 29.3 µM | 23.8 µM | 15.5 µM
12 | – | – | CCCCC(CC)CC(O)(/C=C(/CC)[C@@H](O)CC(=O)OC)CC (some centres not stated) [WOODYLIDE B] | > 100 µM | 23.6 µM | 20 µM | 15.9 µM
